According to paper PMC9421316 (Heliyon, 2022):
Where two headings read alike, the source gives them in different places. Ends that are not written are not given here.

Key:
[1] = diluted WSS from periodontally healthy individuals, HPLC, ref McDonald et al. 8, cited from earlier work
[2] = Degradation mode of histatins in pooled 1:10 diluted WSS, cationic PAGE; type: in vitro ADME, human; details: 100 μg/mL, 37 °C
In short: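 Unstimulated whole saliva from adolescents (n = 8/group: spastic CP with gingivitis, no CP/no gingivitis, no CP with gingivitis) was held on ice ≤3 h, spun at 1,500×g for 2 min then 14,000×g for 20 min at 4 °C, and the supernatant stored at -80 °C. Supernatant was diluted 1:10 in distilled water and pooled by group. Synthetic histatin 1 or 5 (final 100 μg/mL) was incubated at 37 °C for 0–48 h, with aliquots boiled 5 min. Samples were dried, desalted, and run on 20% cationic PAGE; band intensity was compared with time zero.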

[3] = cited from earlier work
[4] = type: in vitro ADME, human; details: for % BD (mean ± S.D.): all groups and time points

time after which degradation fragments were observed on cationic PAGE ([2]; pooled G2 WSS diluted 1:10): 8 h | time after which degradation fragments were observed on cationic PAGE ([2]; pooled G3 WSS diluted 1:10): 8 h | speed of degradation, G1 relative to G2 and G3 ([4]; during a 48 h interval, 1:10 diluted WSS): 1.78 times | remaining at 48 h, 100 μg/mL ([4]; human, individual whole saliva supernatant (WSS) diluted 1:10): 56% | metabolised at 4 h, 100 μg/mL ([4]; human, whole saliva supernatant (WSS) diluted 1:10, reduction in band density, G2 and G3 (stated together), 1:10 diluted WSS, 37 °C, printed as after 4 h of incubation): ~14% | % BD (mean ± S.D.) ([4]; saliva of female subjects, 1:10 diluted WSS): 79.3 ± 23.6% | % BD (mean ± S.D.) ([4]; saliva of male subjects, 1:10 diluted WSS): 77.6 ± 20.9%
Sequence: DSHEKRHHGYRRKFHEKHHSHREFPFYGDYGSNYLYDN [histatin 1]
intact protein degraded ([1]; 0.5 h): 28% | intact protein degraded ([1]; 2 h): 83% | histatin 1 degraded ([3]; 1.5 h of incubation with WSS): approximately 50% | time after which totally degraded ([3]; incubation with WSS): 40 h
